Compound activity as filed in PubChem.
Yeast life ext: extends the lifespan of yeast. S. cerevisiae growth with nicotinamide, OD615; deaD strain in restrictive glucose medium. inhibition of the nicotinamide effect, % at 10 µM. hit rate 0.68% among 130,000;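 active means inhibition above a set limit, placed 3 SD over the median of all compounds, cut at about 26% in these data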;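 further: 0% = nicotinamide-treated wells and 100% = cells grown without nicotinamide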
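System: DeaD-strain S. cerevisiae / Buffer or medium: CSMM-D, restrictive glucose (dextrose) synthetic minimal medium / Probe or stimulus: nicotinamide, 1.5 mM, co-present with compound / Compound: one concentration, 10 µM, DMSO 0.25% / Incubation: 48 h compound exposure at 30 °C, humidified / Technique: optical density (absorbance) at 615 nm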
BB579 growth dn: chemicals that inhibit yeast BB579 growth in restrictive medium (lifespan-shortening candidates); S. cerevisiae BB579 growth, OD615, 48 h; inhibition, % at 10 µM; hit rate 0.51% among 140,000;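 active means inhibition above a set limit, 3 SD over the mean compound inhibition, cut at about 44% in these data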
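Detection: OD615 turbidity measurement; Material: Saccharomyces cerevisiae DeaD strain BB579, replicative lifespan model yeast; Timing: 48 h exposure, 30 °C; Doses: single 10 µM dose; Medium: CSMM-D restrictive synthetic medium containing dextrose (glucose); Controls: amphotericin B at 10 µg/mL as positive control.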
WT yeast gro inh: growth inhibition of WT yeast, mitochondrial fusion screen; hit rate 2.1% among 190,000; mitochondrial fusion phenotypic screen, WT strain; inhibition, % at 10 µM; in the data active means inhibition above about 58%; tested in S. cerevisiae
RAM inhibit: yeast RAM network inhibition. S. cerevisiae dse1pr::URA3 reporter, 5-FOA growth OD615, 2 d; analog-sensitive cbk1-as2 kinase mutant strain. inhibition, % at 50 µM. hit rate 1.8% among 190,000. AID 868;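 active means inhibition above a set limit, 3 SD over mean compound inhibition, cut at about 8.4% in these data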;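 further: 0% = DMSO-only wells with no growth and 100% = 10 µM 1-NA-PP1 full growth; inhibition rescues growth on 5-FOA so higher OD means more RAM inhibition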
* hit, by the source's call; . = no result shown. Compounds with a hit are over-represented: about 4.3% of the library has one in this group of screens.

SMILES	Yeast life ext	BB579 growth dn	WT yeast gro inh	RAM inhibit
S=C(NC1CCCCC1)N(CCc1ccccc1)CCc1ccccc1	4.2	-29.4	62.5*	6.7
COc1ccc(Cn2nnnc2C(c2cccs2)N2CCOCC2)cc1 (centres undefined)	2.0	-1.6	-5.0	1.4
C#CCn1cnc2c(cnn2-c2ccc(C)c(C)c2)c1=O	-22.6	-15.3	60.2*	3.2
CCN1C(=O)N[C@H](c2ccc(Br)cc2)C(C(C)=O)=C1C	40.1*	-20.0	2.9	-0.4
COc1ccc(/C=C/C(=O)Nc2c(C)nn(C)c2C)cc1COc1ccc(Cl)cc1Br	.	-28.4	-5.6	1.5
COc1cccc(C2C3=C(CC(C)(C)CC3=O)Nc3n[nH]c(C)c32)c1 (centres undefined)	.	.	-15.2	0.1
Cc1ccc(-c2cc(C(=O)N3CCCC3)no2)cc1	-18.4	-4.3	-10.1	-0.3
Cc1ccccc1-c1nc(CN(Cc2c(C)nn(C)c2C)C2CC2)c(C)o1	.	.	8.6	0.4
c1csc(CN2CCOCC2)c1	-1.4	-21.3	2.7	0.5
Cc1ccc(-n2c(C)cc(C(=S)N3CCOCC3)c2C)cc1C	-3.5	-45.5	19.9	1.4
O=C(NCc1ccco1)c1cc(C(=O)C2CCCCC2)c[nH]1	96.0*	-56.2	11.8	2.6
O=C1Nc2ccc(Cl)cc2[C@@](C#CC2CC2)(C(F)(F)F)O1	.	.	82.3*	.
CC(=O)Oc1c(C(=O)c2nnc(C)o2)c(=O)n(C)c2ccccc12	54.3*	19.0	-11.1	0.3
O=C(NC(=S)Nc1ccc(Cl)cn1)C12CC3CC(CC(C3)C1)C2	.	.	73.1*	3.8
Cc1ccc(-n2ncc3c(=O)n(CC#N)cnc32)cc1C	-10.0	-18.1	-4.1	0.0
COc1ccc(NC(=S)NCc2ccc3c(c2)OCO3)cc1	.	.	3.5	1.1
O=C(Cc1ccccc1)NNc1ccc2ccccc2c1	.	.	52.3	1.9
C=CCNC(=S)N(C1CCCCC1)C1CCCCC1	.	.	72.0*	-0.9
COC(=O)c1ccccc1NC(=O)c1ccnn1C	.	.	9.4	-2.1
O=C(CN1CCN(c2ccccc2Cl)CC1)NC1CCCc2ccccc21 (centres undefined)	4.5	-34.1	32.8	3.5
Cc1c(NC(=O)C(C)OC(=O)CCc2ccccc2)c(=O)n(-c2ccccc2)n1C (centres undefined)	.	.	-11.8	0.3
Cc1ccc(-n2nnnc2SCc2nnc(-c3ccccc3Br)o2)c(C)c1	-6.2	-28.2	26.7	11.3*
Brc1ccccc1/C=N/Nc1ccc2ccccc2n1	-4.6	-46.0	68.6*	-0.8
COc1ccc(/C=C/C(O)=C(\C#N)c2nnc(N3CCOCC3)n2-c2ccccc2)cc1OC	.	.	15.9	2.3
CCCCCOc1ccc(CSC(=N)N)cc1[N+](=O)[O-]	-30.9	-3.5	77.0*	2.1
SMILES	Yeast life ext	BB579 growth dn	WT yeast gro inh	RAM inhibit
O=C1COc2ccc(C(=O)c3ccccc3C(=O)NCc3ccco3)cc2N1	-9.1	-19.6	-9.6	-0.7
CSc1ncc(Cl)c(C(=O)Nc2nnc(SC/C=C/c3ccccc3)s2)n1	-6.6	11.2	38.9	4.8
COCCn1c(=O)[nH]c(=O)c2cc(C(=O)c3cc(Cl)ccc3O)cnc21	.	.	62.8*	2.6
CN(Cc1ccccc1)c1ccc(N2C(=O)CCCC2=O)cc1[N+](=O)[O-]	-1.8	-16.1	0.5	2.9
Cc1cc2ccccc2cc1CN1CCOCC1	-8.6	-17.0	0.5	0.2
O=S(=O)(c1ccccc1)N1N=C(c2ccccc2)CC1c1ccccc1 (centres undefined)	.	.	80.2*	4.2
CCOc1ccccc1C(=O)Nc1cc(OC)ccc1OC	-6.9	-22.1	62.8*	2.1
COc1ccc(Cl)cc1NC(=O)COC(=O)c1cc(NS(=O)(=O)c2cccs2)ccc1O	2.6	-49.2	4.4	11.2*
Cc1cc(C)c2nc(-c3ccccn3)cc(C(=O)NCCc3ccc(S(N)(=O)=O)cc3)c2c1	.	.	4.3	10.4*
O=C(Cc1ccccc1)NCC(=O)OCc1ccc([N+](=O)[O-])cc1	-2.3	-1.8	3.7	0.0
CCOC(=O)Cc1csc(NC(=S)NC(=O)C(C)(C)C)n1	-5.9	-29.3	5.3	0.4
Cc1c(CN2CCc3c([nH]c4ccccc34)C2CC(C)C)cnn1C (centres undefined)	.	.	-5.2	0.0
CCO[C@H]1OC(C(=O)NCc2ccccc2)=C[C@@H](C2CC2)[C@@H]1CCCO	.	.	-13.3	1.0
O=C(N=C1SCC(=O)N1c1ccccc1Cl)c1ccccc1	.	.	77.5*	1.4
CN(C)/C=C/C(=C\C(=O)C(F)(F)F)Nc1ccc(C(F)(F)F)cc1	.	.	-19.7	0.2
CC(C)Cc1cc(C(=O)Nc2sc3c(c2C#N)CCC3)no1	2.6	-7.3	10.3	10.5*
CN1CCN(CCCNC(=O)c2ccc(/C=C3/Sc4ccccc4N(Cc4cccc(Cl)c4)C3=O)cc2)CC1	.	.	97.1*	-1.6
CCCC1=NN(c2ccc([N+](=O)[O-])cc2)C(=O)/C1=C/N(C)C	-6.0	-12.8	-4.2	3.5
O=C(CSc1ccc(Cl)cc1)N/N=C/c1cccnc1	.	.	-1.4	0.0
COc1c(Cl)cc(C(=O)Nc2ccccc2-c2ccccc2)cc1Cl	-27.7	-26.1	10.1	8.7*
COc1cc(C2NCC(c3ccc(Cl)cc3Cl)c3c2[nH]c2ccccc32)cc(OC)c1OC (centres undefined)	5.6	-52.5	81.9*	0.3
O=C(/C=C/c1ccccc1)NNc1ccc(Cl)cc1	.	.	44.0	0.9
CCCCC1C(=O)N(c2ccccc2)N(c2ccccc2)C1=O	28.3*	-24.0	-1.3	1.6
Fc1ccc(N=C2NN=C(c3cc(F)ccc3F)CS2)cc1	-5.9	-5.9	80.1*	1.8
CCOc1ccc(/C=C/C(=O)c2c(O)c3ccccc3oc2=O)cc1	80.3*	-71.3	-13.8	2.9
SMILES	Yeast life ext	BB579 growth dn	WT yeast gro inh	RAM inhibit
Fc1ccc(F)c(C2=NNC(=Nc3ccccc3F)SC2)c1	-6.6	-2.0	63.2*	1.3
CCCCSc1nnc(CNC(=O)C23CC4CC(CC(C4)C2)C3)n1Cc1ccccc1	0.3	-6.7	58.5*	-0.1
CCN(CC)S(=O)(=O)c1ccc(Oc2ccccc2)cc1	-9.7	-24.0	.	2.9
CC1(C)CC2CC(C)(CN2Cc2c(O)ccc3ccccc23)C1 (centres undefined)	.	.	4.8	1.1
O=C(N/N=C/c1c[nH]c2ccccc12)c1[nH]c2ccc(Br)cc2c1-c1ccccc1	-3.4	-41.3	96.0*	3.9
CCOC(=O)C1=C(C)NC(C)=C(C(=O)OCC)C1C(=O)OCC(=O)N(CC)C1CCS(=O)(=O)C1 (centres undefined)	.	.	9.4	0.2
Cc1cccc2c(=O)c(C(=O)NCCCN3CCOCC3)c[nH]c12	.	-15.0	-8.2	-1.4
COc1ccc(OC)c(NC(=O)CSc2nnc(C)n2Cc2ccccc2)c1	-8.3	-12.9	-5.1	9.2*
COCCN1C(=O)N[C@@H](c2ccccc2)C(C(C)=O)=C1C	2.4	-36.2	9.5	1.7
CC1CC(C)CN(c2ncc3c(n2)CC(c2ccccc2)CC3=O)C1 (centres undefined)	-10.7	-60.0	71.5*	2.1
CCc1ccc(/C=C2\SC(=S)N(CCC(=O)NC3=NCCS3)C2=O)cc1	.	.	0.5	9.3*
Cc1cccc(Nc2nnc(SCC(=O)Nc3ccccc3[N+](=O)[O-])s2)c1	-2.5	-32.2	19.0	5.0
Cc1cc(C(=O)NCCc2ccc(Cl)cc2)no1	.	.	-4.8	-0.3
